Experimental data from ChEMBL document CHEMBL4765283, “Design, synthesis, in vitro and in silico studies of novel 4-oxoquinoline ribonucleoside derivatives as HIV-1 reverse transcriptase inhibitors” (Eur J Med Chem, 2020).

What was measured:
[1] = Protection index, ratio of azidothymidine CC50 to test compound CC50 for human PBMC; format: ADME, tissue-based; conditions: read-out: PI
[2] = Cytotoxicity against human PBMC assessed as reduction in cell viability after 72 hrs by XTT assay; format: tissue-based
Outline: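 Primary human PBMCs, 2×10^4 cells/well, exposed to compounds at several concentrations for 72 h. XTT (5 mg/mL) with 0.01 % PMS in DMEM then added for 4 h at 37 °C. Absorbance read at 492 and 620 nm. CC50 obtained by linear regression of dose-response curves.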

[3] = Inhibition of recombinant HIV1 HXB2 reverse transcriptase RDDP activity assessed as reduction in biotin/digoxin-dU incorporation into polirA-oligodU template primer measured after 30 mins by ELISA; design: species or system HIV-1 M:B_HXB2R
Outline: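 Purified recombinant HIV-1 RT (HXB2 clone), 3 U, incubated with compounds over a concentration range and poly(rA)-oligo(dU). Biotin- and digoxin-labelled dU (equimolar) incorporated at 37 °C for 30 min, stopped with 0.5 M EDTA. Product captured on streptavidin-coated plates and detected with peroxidase-tagged anti-digoxin antibody. Absorbance read at 570 nm against 690 nm reference. IC50 from linear regression of dose-response curves.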

[4] = system: HIV1 HXB2 reverse transcriptase RDDP activity; experiment: Selectivity index, ratio of CC50 for human PBMC to IC50 for inhibition of recombinant HIV1 HXB2 reverse transcriptase RDDP activity; format: toxicity; conditions: read-out: Ratio CC50/IC50

Row | SMILES | selectivity ratio [1] | CC50 at 72 h [2] [µM] | IC50 [3] [µM] | selectivity ratio [4]
1 | Cc1ccc2c(c1)c(=O)c(C(=O)NCc1ccc(Cl)cc1)cn2[C@@H]1O[C@H](CO)[C@@H](O)[C@H]1O | > 10 | > 1000 | 4.3 | –
2 | O=C(NCc1ccc(Cl)cc1)c1cn([C@@H]2O[C@H](CO)[C@@H](O)[C@H]2O)c2ccc(Cl)cc2c1=O | > 10 | > 1000 | 18.4 | –
3 | O=C(NCc1ccc(Cl)cc1)c1cn([C@@H]2O[C@H](CO)[C@@H](O)[C@H]2O)c2ccc(C(F)(F)F)cc2c1=O | > 10 | > 1000 | 3.9 | –
4 | O=C(OC[C@H]1O[C@@H](n2cc(C(=O)NCc3ccc(Cl)cc3)c(=O)c3cc(F)ccc32)[C@H](OC(=O)c2ccccc2)[C@@H]1OC(=O)c1ccccc1)c1ccccc1 | > 10 | > 1000 | 2.8 | –
5 | O=C(NCc1ccc(Cl)cc1)c1cn([C@@H]2O[C@H](CO)[C@@H](O)[C@H]2O)c2ccccc2c1=O | > 10 | > 1000 | 29.2 | –
6 | O=C(OC[C@H]1O[C@@H](n2cc(C(=O)Nc3ccccc3)c(=O)c3cc(Cl)ccc32)[C@H](OC(=O)c2ccccc2)[C@@H]1OC(=O)c1ccccc1)c1ccccc1 | > 10 | > 1000 | 19.5 | –
7 | O=C(OC[C@H]1O[C@@H](n2cc(C(=O)NCc3ccc(Cl)cc3)c(=O)c3cc(Cl)ccc32)[C@H](OC(=O)c2ccccc2)[C@@H]1OC(=O)c1ccccc1)c1ccccc1 | > 10 | > 1000 | 8.8 | –
8 | Cc1ccc2c(c1)c(=O)c(C(=O)NCc1ccc(Cl)cc1)cn2[C@@H]1O[C@H](COC(=O)c2ccccc2)[C@@H](OC(=O)c2ccccc2)[C@H]1OC(=O)c1ccccc1 | > 10 | 1390 | 1.6 | 830
9 | COc1ccc(NC(=O)c2cn([C@@H]3O[C@H](CO)[C@@H](O)[C@H]3O)c3ccc(Cl)cc3c2=O)cc1 | > 10 | > 1000 | 3.4 | –
10 | O=C(Nc1ccc(F)cc1)c1cn([C@@H]2O[C@H](CO)[C@@H](O)[C@H]2O)c2ccc(Cl)cc2c1=O | > 10 | > 1000 | 5.8 | –
11 | COc1ccc(NC(=O)c2cn([C@@H]3O[C@H](COC(=O)c4ccccc4)[C@@H](OC(=O)c4ccccc4)[C@H]3OC(=O)c3ccccc3)c3ccc(Cl)cc3c2=O)cc1 | > 10 | > 1000 | 6.8 | –
12 | O=C(OC[C@H]1O[C@@H](n2cc(C(=O)NCc3ccc(Cl)cc3)c(=O)c3cc(C(F)(F)F)ccc32)[C@H](OC(=O)c2ccccc2)[C@@H]1OC(=O)c1ccccc1)c1ccccc1 | > 10 | > 1000 | 2.9 | –
13 | O=C(NCc1ccc(Cl)cc1)c1cn([C@@H]2O[C@H](CO)[C@@H](O)[C@H]2O)c2ccc(F)cc2c1=O | > 10 | > 1000 | 3.9 | –
14 | Cc1ccc(NC(=O)c2cn([C@@H]3O[C@H](COC(=O)c4ccccc4)[C@@H](OC(=O)c4ccccc4)[C@H]3OC(=O)c3ccccc3)c3ccc(Cl)cc3c2=O)cc1 | > 10 | > 1000 | 16.6 | –
15 | O=C(OC[C@H]1O[C@@H](n2cc(C(=O)NC3CCCCC3)c(=O)c3cc(Cl)ccc32)[C@H](OC(=O)c2ccccc2)[C@@H]1OC(=O)c1ccccc1)c1ccccc1 | > 10 | > 1000 | 8.6 | –
16 | O=C(OC[C@H]1O[C@@H](n2cc(C(=O)Nc3ccc(Cl)cc3)c(=O)c3cc(Cl)ccc32)[C@H](OC(=O)c2ccccc2)[C@@H]1OC(=O)c1ccccc1)c1ccccc1 | > 10 | > 1000 | 9.9 | –
17 | O=C(OC[C@H]1O[C@@H](n2cc(C(=O)Nc3ccc(F)cc3)c(=O)c3cc(Cl)ccc32)[C@H](OC(=O)c2ccccc2)[C@@H]1OC(=O)c1ccccc1)c1ccccc1 | > 10 | > 1000 | 7.3 | –
18 | O=C(NC1CCCCC1)c1cn([C@@H]2O[C@H](CO)[C@@H](O)[C@H]2O)c2ccc(Cl)cc2c1=O | > 10 | > 1000 | 22.4 | –
19 | Cc1cn([C@H]2C[C@H](N=[N+]=[N-])[C@@H](CO)O2)c(=O)[nH]c1=O [ZIDOVUDINE] | – | 126 | 0.05 | –
20 | O=C(OC[C@H]1O[C@@H](n2cc(C(=O)NCc3ccc(Cl)cc3)c(=O)c3ccccc32)[C@H](OC(=O)c2ccccc2)[C@@H]1OC(=O)c1ccccc1)c1ccccc1 | > 10 | 1490 | 1.4 | 998
21 | O=C(Nc1ccc(Cl)cc1)c1cn([C@@H]2O[C@H](CO)[C@@H](O)[C@H]2O)c2ccc(Cl)cc2c1=O | > 10 | > 1000 | 8 | –
22 | O=C(Nc1ccccc1)c1cn([C@@H]2O[C@H](CO)[C@@H](O)[C@H]2O)c2ccc(Cl)cc2c1=O | > 10 | > 1000 | 2.6 | –
